Publication PMC11452527 (Nature Communications, 2024)
Like-named read-outs stand apart in the source and are kept apart here. One block for each molecule: values may come before it.

What was measured:
[1] = target: αIIbβ3; settings: cited from earlier work
[2] = test system: platelets; settings: cited from earlier work
[3] = Plasma protein binding by rapid equilibrium dialysis; assay type: in vitro ADME; settings: human, platelet-free human plasma
[4] = target: T1, αIIbβ3 (Homo sapiens, UniProt P05106+P08514); experiment: LIBS AP5 epitope exposure on platelet αIIbβ3; assay type: cell-based; settings: washed human platelets; tirofiban 0.17 μM, m-tirofiban 16 μM, Hr10 7.6 μM
T1 sequence (P08514 32-887 limits assumed): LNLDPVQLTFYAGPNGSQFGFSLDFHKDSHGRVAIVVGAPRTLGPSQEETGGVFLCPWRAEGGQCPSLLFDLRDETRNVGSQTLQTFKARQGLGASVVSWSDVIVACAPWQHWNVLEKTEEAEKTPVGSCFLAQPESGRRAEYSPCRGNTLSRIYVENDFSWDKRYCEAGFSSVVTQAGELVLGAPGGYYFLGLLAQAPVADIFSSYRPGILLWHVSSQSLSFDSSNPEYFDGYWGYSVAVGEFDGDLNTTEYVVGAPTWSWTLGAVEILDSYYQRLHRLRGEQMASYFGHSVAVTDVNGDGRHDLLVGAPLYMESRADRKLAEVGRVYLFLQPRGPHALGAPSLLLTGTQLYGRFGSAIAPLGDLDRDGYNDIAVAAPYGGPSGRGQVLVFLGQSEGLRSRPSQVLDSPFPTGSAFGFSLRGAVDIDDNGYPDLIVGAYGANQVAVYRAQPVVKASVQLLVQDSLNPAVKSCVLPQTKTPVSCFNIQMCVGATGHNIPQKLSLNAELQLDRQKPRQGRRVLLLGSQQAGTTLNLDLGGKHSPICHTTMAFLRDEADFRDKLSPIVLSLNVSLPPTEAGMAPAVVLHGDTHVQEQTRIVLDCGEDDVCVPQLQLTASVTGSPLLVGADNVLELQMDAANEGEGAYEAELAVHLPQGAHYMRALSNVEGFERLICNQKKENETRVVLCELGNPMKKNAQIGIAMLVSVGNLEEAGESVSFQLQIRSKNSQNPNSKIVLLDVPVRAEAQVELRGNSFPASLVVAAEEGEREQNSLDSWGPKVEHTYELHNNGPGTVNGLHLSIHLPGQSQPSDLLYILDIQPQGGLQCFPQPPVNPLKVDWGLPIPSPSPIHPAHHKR
T1 sequence (P08514 891-1039 partner limits assumed): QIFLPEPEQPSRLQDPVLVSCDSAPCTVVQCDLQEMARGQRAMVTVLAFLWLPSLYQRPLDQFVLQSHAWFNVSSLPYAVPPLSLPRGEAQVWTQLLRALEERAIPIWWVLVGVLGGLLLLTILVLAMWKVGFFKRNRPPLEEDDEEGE
T1 sequence (P05106 27-788): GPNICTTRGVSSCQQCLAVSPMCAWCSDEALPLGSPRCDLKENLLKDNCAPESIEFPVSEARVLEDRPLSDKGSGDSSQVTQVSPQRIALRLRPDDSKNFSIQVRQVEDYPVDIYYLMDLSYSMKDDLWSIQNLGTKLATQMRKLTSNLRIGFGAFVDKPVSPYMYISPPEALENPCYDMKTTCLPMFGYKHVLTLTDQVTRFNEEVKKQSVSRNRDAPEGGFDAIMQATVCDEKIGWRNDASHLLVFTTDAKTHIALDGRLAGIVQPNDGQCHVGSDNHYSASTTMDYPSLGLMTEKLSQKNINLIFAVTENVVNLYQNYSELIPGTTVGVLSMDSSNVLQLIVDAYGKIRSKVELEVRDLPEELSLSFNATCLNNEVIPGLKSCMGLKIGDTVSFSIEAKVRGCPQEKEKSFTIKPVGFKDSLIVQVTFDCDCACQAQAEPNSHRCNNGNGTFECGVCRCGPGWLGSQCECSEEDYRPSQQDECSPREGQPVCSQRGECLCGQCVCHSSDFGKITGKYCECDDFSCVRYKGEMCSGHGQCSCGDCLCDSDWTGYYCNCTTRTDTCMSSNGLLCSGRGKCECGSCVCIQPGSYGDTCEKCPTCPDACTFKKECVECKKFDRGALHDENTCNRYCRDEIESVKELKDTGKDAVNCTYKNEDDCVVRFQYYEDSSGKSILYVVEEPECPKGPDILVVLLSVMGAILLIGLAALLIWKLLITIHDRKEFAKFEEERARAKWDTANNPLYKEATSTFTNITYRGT
Procedure, shortened: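 Washed platelets came from citrated blood of drug-free donors: PRP was spun with PGE1 (20 ng/ml final), washed in Ringer's citrate-dextrose, and resuspended in Tyrode's buffer (pH 7.4, 0.02% BSA, 1 mM Ca²⁺/Mg²⁺). Buffer or test compound was preincubated 20 min at RT without stirring, then ADP (20 µM) plus Alexa647-AP5 (10 µg/mL) was added for 30 min at RT. Samples were diluted, fixed in 2% paraformaldehyde, and read by flow-cytometric MFI. Mean + s.e., n = 4 donors.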

[5] = test system: platelets in whole blood; experiment: ADP-induced platelet aggregation in 1:1 diluted whole blood; assay type: cell-based; settings: Homo sapiens, read-out: IC50agg
[6] = target: T1, αIIbβ3; experiment: ODE model of inhibitor occupancy of αIIbβ3; settings: ODEs Eq 16-22
[7] = test system: human PRP; experiment: Thrombin-induced clot retraction in platelet-rich plasma; assay type: cell-based; settings: read-out: IC50clot
[8] = test system: C57BL/6J mice; experiment: Thrombin-induced femoral vein thrombosis model; assay type: in vivo, mouse; settings: bolus tirofiban 0.025 μg/g, m-tirofiban 0.3 μg/g
[9] = test system: C57BL/6J mice; experiment: Tail vein bleeding model; assay type: in vivo, mouse; settings: at the dose that suppressed femoral VT

Molecule: N=C(N)c1ccc(C(=O)N[C@@H](Cc2ccc([N+](=O)[O-])cc2)C(=O)N2CCc3nn(CC(=O)O)cc3C2)cc1 [UR-2922]
Kd ([1]; read-out: mean Kd to αIIbβ3): 0.3 nM
IC50clot/IC50agg ratio [2]: 20.63

fraction unbound at 24 h, 2 µM [3]: 0.413 ± 0.0303
AP5 epitope expression above that seen with ADP (or thrombin) alone [4]: large increase
IC50 [5]: 6 ± 0.58 nM
concentration for 50% occupancy of αIIbβ3 (50% OCCL:T) ([6]; 1:1 diluted whole blood): 26.5 nM
concentration for 50% occupancy of αIIbβ3 (50% OCCL:T) ([6]; undiluted whole blood): 38.0 nM
IC50 [7]: 162 ± 61 nM
bleeding time vs PBS [9]: prolonged bleeding time
bleeding vs PBS [9]: significant bleeding
Molecule: CCCCS(=O)(=O)N[C@@H](Cc1ccc(OCCCCC2CCNCC2)cc1)C(=O)O [tirofiban]
total accumulation of fibrin vs untreated [8]: significant only at a p-value of 0.0606
Kd ([1]; read-out: Kd for pretreated (inactive) αIIbβ3): 15 nM

Molecule: fibrinogen
Kd ([1]; read-out: Kd,F of fibrinogen to αIIbβ3, assumed in ODE model ref 58): 143 nM
